Test results from paper PMC8268672 (Bioorganic Chemistry, 2021).
Converted amounts (≈) assume the structure as drawn. Read-outs that look alike come from different tables or passages of the source.

What was measured:
[1] = system: Cryptococcus neoformans (ATCC 9011); assay: MIC, broth microdilution; assay type: cell-based; conditions: ATCC9011, read-out: Minimum inhibitory concentration (MIC), CN
Procedure, shortened: (§1)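 Antifungal MICs by CLSI broth microdilution in Sabouraud liquid medium. Test compounds and standard drugs are serially diluted two-fold from 512 to 0.25. The fungal broth culture is grown 24 h at 35 °C to a 0.5 McFarland turbidity, then adjusted with sterile solution to the final inoculum.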

Punta Toro virus = assay: CPE reduction assay in Vero cells; assay type: cell-based; conditions: read-out: Antiviral EC50, Punta Toro virus
[2] = system: Aspergillus niger (NCIM 2191); assay: MIC, broth microdilution; assay type: cell-based; conditions: NCIM2191, read-out: Minimum inhibitory concentration (MIC), AN
Procedure, shortened: as §1

[3] = system: Salmonella typhimurium (NCIM-2501); assay: Agar disk diffusion, inhibition zone; assay type: cell-based; conditions: 100 µg/8 mm disc, triplicate, mean ± SD
Reovirus-1 = assay: CPE reduction assay in Vero cells; assay type: cell-based; conditions: read-out: Antiviral EC50, Reovirus-1
[4] = system: Cryptococcus neoformans (ATCC 9011); assay: Agar disk diffusion, inhibition zone; assay type: cell-based; conditions: 100 µg/8 mm disc, triplicate, mean ± SD
Para-influenza-3 virus = assay: CPE reduction assay in Vero cells; assay type: cell-based, Parainfluenza-3 virus; conditions: Vero, read-out: Antiviral EC50, Para-influenza-3 virus
Adeno virus-2 = assay: CPE reduction assay in HEL cells; assay type: cell-based; conditions: read-out: Antiviral EC50, Adeno virus-2
MT4 cells = conditions: MT4 cell cultures; colorimetric MTT cell viability assay
[5] = system: Escherichia coli (ATCC 8739); assay: Agar disk diffusion, inhibition zone; assay type: cell-based; conditions: 100 µg/8 mm disc, triplicate, mean ± SD
Procedure, shortened: (§2)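 Agar disk diffusion on Mueller-Hinton agar plates seeded with a standard bacterial suspension. Test compound stock in DMSO, diluted with distilled water; 8 mm sterile filter-paper discs soaked in the solution. Ampicillin was the reference. Plates incubated at 35 °C for 24 h, in triplicate. Read-out is the average inhibition-zone diameter (mm) around each disc.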

[6] = system: Candida albicans (NCIM 2087); assay: MIC, broth microdilution; assay type: cell-based; conditions: NCIM2087, read-out: Minimum inhibitory concentration (MIC), CA
Procedure, shortened: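 CLSI broth microdilution in Sabouraud liquid medium, with test compound two-fold serially diluted from 512 to 0.25. Fungal broth culture grown 24 h at 35 °C to 0.5 McFarland turbidity, then adjusted with sterile solution to a final […] inoculum. MIC expressed in µg/mL.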

Vaccinia virus = assay: microbe, parasite or virus in culture; assay type: cell-based; conditions: Orthopoxvirus vaccinia, HEL, read-out: Antiviral EC50, Vaccinia virus
Human Coronavirus (229E) = assay: CPE reduction assay in HEL cells; assay type: cell-based; conditions: read-out: Antiviral EC50, Human Coronavirus (229E)
[7] = system: Pseudomonas aeruginosa (MCCB 0035); assay: Agar disk diffusion, inhibition zone; assay type: cell-based; conditions: 100 µg/8 mm disc, triplicate, mean ± SD
[8] = system: Bacillus cereus (NCIM-2458); assay: MIC, broth microdilution; assay type: cell-based; conditions: NCIM2458, read-out: Minimum inhibitory concentration (MIC), BC
Procedure, shortened: (§3)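 Broth microdilution per CLSI in Mueller-Hinton broth, using two-fold serial dilutions of test compound and reference drugs from 512 to 0.25. Bacterial broth cultures were grown 2-6 h to 0.5 McFarland turbidity, then diluted with sterile solution to the final inoculum. MIC is reported in µg/mL.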

[9] = system: Aspergillus fumigatus (NCIM 2081); assay: Agar disk diffusion, inhibition zone; assay type: cell-based; conditions: 100 µg/8 mm disc, triplicate, mean ± SD
Coxsackie virus B4 = assay: CPE reduction assay in Vero cells; assay type: cell-based; conditions: Enterovirus B, read-out: Antiviral EC50, Coxsackie virus B4
[10] = system: Influenza A/H3N2 A/HK/7/87; assay: CPE reduction assay in MDCK cells; assay type: cell-based; conditions: Influenza A virus
Vero cells = conditions: Vero cell cultures; microscopically detectable alteration of normal cell morphology
[11] = system: Pseudomonas aeruginosa (MCCB 0035); assay: MIC, broth microdilution; assay type: cell-based; conditions: read-out: Minimum inhibitory concentration (MIC), PA
Procedure, shortened: as §3

[12] = system: Klebsiella aerogenes (NCIM-2098); assay: MIC, broth microdilution; assay type: cell-based; conditions: NCIM2098, read-out: Minimum inhibitory concentration (MIC), KA
Procedure, shortened: (§4)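 Antibacterial MICs by CLSI broth microdilution in Mueller-Hinton broth. Test compounds and standard drugs are serially diluted two-fold from 512 to 0.25. The bacterial broth culture is grown 2-6 h to a 0.5 McFarland turbidity, then adjusted with sterile solution to the final inoculum.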

[13] = system: Bacillus cereus (NCIM-2458); assay: Agar disk diffusion, inhibition zone; assay type: cell-based; conditions: 100 µg/8 mm disc, triplicate, mean ± SD
[14] = system: Klebsiella aerogenes (NCIM-2098); assay: Agar disk diffusion, inhibition zone; assay type: cell-based; conditions: 100 µg/8 mm disc, triplicate, mean ± SD
Yellow Fever virus = assay: microbe, parasite or virus in culture; assay type: cell-based; conditions: Yellow fever virus, Vero, read-out: Antiviral EC50, Yellow Fever virus
Sindbis virus = assay: CPE reduction assay in Vero cells; assay type: cell-based; conditions: read-out: Antiviral EC50, Sindbis virus
Influenza B B/Ned/537/05 = assay: CPE reduction assay in MDCK cells; assay type: cell-based; conditions: Influenza B virus, read-out: Antiviral EC50, Influenza B B/Ned/537/05, MTS
[15] = system: Influenza A/H1N1 A/Ned/378/05; assay: CPE reduction assay in MDCK cells; assay type: cell-based; conditions: Influenza A virus
[16] = system: Aspergillus niger (NCIM 2191); assay: Agar disk diffusion, inhibition zone; assay type: cell-based; conditions: 100 µg/8 mm disc, triplicate, mean ± SD
Procedure, shortened: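 For the fungal strain, discs soaked in test compound solution (DMSO stock diluted with distilled water) sat on seeded Mueller-Hinton agar. Clotrimazole was the reference. Incubation ran 48 h at 35 °C, in triplicate. Zone of growth inhibition recorded in mm as the mean diameter around each disc.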

[17] = system: Human embryonic lung (HEL) cells; conditions: HEL cell cultures; microscopically detectable alteration of normal cell morphology
[18] = system: Staphylococcus aureus (ATCC 29213); assay: Agar disk diffusion, inhibition zone; assay type: cell-based; conditions: 100 µg/8 mm disc, triplicate, mean ± SD
Procedure, shortened: as §2

[19] = system: Aspergillus fumigatus (NCIM 2081); assay: MIC, broth microdilution; assay type: cell-based; conditions: NCIM2081, read-out: Minimum inhibitory concentration (MIC), AF
Procedure, shortened: as §1

[20] = system: Madin Darby canine kidney (MDCK) cells; conditions: dog
[21] = system: Lactobacillus casei (NCIM-2651); assay: Agar disk diffusion, inhibition zone; assay type: cell-based; conditions: 100 µg/8 mm disc, triplicate, mean ± SD
[22] = system: Staphylococcus aureus (ATCC 29213); assay: MIC, broth microdilution; assay type: cell-based; conditions: ATCC29213, read-out: Minimum inhibitory concentration (MIC), SA
Procedure, shortened: as §4

[23] = system: Escherichia coli (ATCC 8739); assay: MIC, broth microdilution; assay type: cell-based; conditions: ATCC8739, read-out: Minimum inhibitory concentration (MIC), EC
Procedure, shortened: as §3

[24] = system: Candida albicans (NCIM 2087); assay: Agar disk diffusion, inhibition zone; assay type: cell-based; conditions: 100 µg/8 mm disc, triplicate, mean ± SD
[25] = system: Streptococcus pneumonia (ATCC 49619); assay: Agar disk diffusion, inhibition zone; assay type: cell-based; conditions: 100 µg/8 mm disc, triplicate, mean ± SD
[26] = read-out: Antiviral EC50, Influenza A/H3N2 A/HK/7/87, MTS
[27] = read-out: Antiviral EC50, Influenza A/H3N2 A/HK/7/87, visual CPE score
[28] = read-out: Antiviral EC50, Influenza A/H1N1 A/Ned/378/05, MTS
[29] = read-out: Antiviral EC50, Influenza A/H1N1 A/Ned/378/05, visual CPE score

Row | SMILES | MIC [1] [µg/mL] | EC50 (Punta Toro virus) [µM] | MIC [2] [µg/mL] | Diameter of growth inhibition zone, ST [3] [mm] | EC50 (Reovirus-1) [µM] | Diameter of growth inhibition zone, CN [4] [mm] | EC50 (Para-influenza-3 virus) [µM] | EC50 (Adeno virus-2) [µM] | Minimum cytotoxic conc. (MT4 cells) [µM] | Diameter of growth inhibition zone, EC [5] [mm] | MIC [6] [µg/mL] | EC50 (Vaccinia virus) [µM] | EC50 (Human Coronavirus (229E)) [µM] | Diameter of growth inhibition zone, PA [7] [mm] | MIC [8] [µg/mL] | Diameter of growth inhibition zone, AF [9] [mm] | EC50 (Coxsackie virus B4) [µM] | EC50 [10, 26] [µM] | EC50 [10, 27] [µM] | Minimum cytotoxic conc. (Vero cells) [µM] | also measured
1 | Cc1ccc(S(=O)(=O)N2C(=O)CSC2c2ccccc2)cc1 (centres unmarked) [5a, 3-[(4-Methylphenyl)sulfonyl]-2-phenyl-1,3-thiazolidin-4-one] | 128 (≈ 384 µM) | > 100 | 32 (≈ 96 µM) | 07 ± 1.5 | > 100 | 8.2 ± 0.5 | > 100 | > 100 | >125 | 13.2 ± 1.1 | 64 (≈ 192 µM) | > 100 | > 100 | 12.5 ± 0.6 | 128 (≈ 384 µM) | 10.2 ± 1.2 | > 100 | > 100 | > 100 | >100 | MIC [11]: 128 µg/mL (≈ 384 µM); MIC [12]: > 256 µg/mL; Diameter of growth inhibition zone, BC [13]: 08 ± 0.4 mm; Diameter of growth inhibition zone, KA [14]: 07 ± 1.74 mm; EC50 (Yellow Fever virus): > 100 µM; EC50 (Sindbis virus): > 100 µM; EC50 (Influenza B B/Ned/537/05): > 100 µM; EC50 [15, 28]: > 100 µM; EC50 [15, 29]: > 100 µM; Diameter of growth inhibition zone, AN [16]: 10.1 ± 1.1 mm; Minimum cytotoxic conc. [17]: >100 µM; Diameter of growth inhibition zone, SA [18]: 13.8 ± 0.9 mm; MIC [19]: 64 µg/mL (≈ 192 µM); Cytotoxicity, Minimum cytotoxic conc. [20]: >100 µM; Diameter of growth inhibition zone, LC [21]: 10 ± 0.4 mm; MIC [22]: 64 µg/mL (≈ 192 µM); MIC [23]: 64 µg/mL (≈ 192 µM); Diameter of growth inhibition zone, CA [24]: 10.8 ± 2.3 mm; Diameter of growth inhibition zone, SP [25]: 08 ± 0.8 mm
2 | Cc1ccc(S(=O)(=O)N2C(=O)CSC2c2ccccc2Cl)cc1 (centres unmarked) [5e, 2-(2-Chlorophenyl)-3-[(4-methylphenyl)sulfonyl]-1,3-thiazolidin-4-one] | 16 (≈ 43.5 µM) | > 100 | 32 (≈ 87 µM) | 10 ± 0.72 | > 100 | 12 ± 0.9 | > 100 | > 100 | >125 | 19 ± 0.69 | 32 (≈ 87 µM) | > 100 | > 100 | 18 ± 0.55 | 64 (≈ 174 µM) | 9.6 ± 1.2 | > 100 | > 100 | > 100 | >100 | MIC [11]: 32 µg/mL (≈ 87 µM); MIC [12]: 32 µg/mL (≈ 87 µM); Diameter of growth inhibition zone, BC [13]: 10 ± 0.7 mm; Diameter of growth inhibition zone, KA [14]: 12 ± 0.5 mm; EC50 (Yellow Fever virus): > 100 µM; EC50 (Sindbis virus): > 100 µM; EC50 (Influenza B B/Ned/537/05): > 100 µM; EC50 [15, 28]: > 100 µM; EC50 [15, 29]: > 100 µM; Diameter of growth inhibition zone, AN [16]: 10.2 ± 0.9 mm; Minimum cytotoxic conc. [17]: >100 µM; Diameter of growth inhibition zone, SA [18]: 17 ± 3.6 mm; MIC [19]: 64 µg/mL (≈ 174 µM); Cytotoxicity, Minimum cytotoxic conc. [20]: >100 µM; Diameter of growth inhibition zone, LC [21]: 14 ± 0.3 mm; MIC [22]: 64 µg/mL (≈ 174 µM); MIC [23]: 16 µg/mL (≈ 43.5 µM); Diameter of growth inhibition zone, CA [24]: 10.8 ± 1.5 mm; Diameter of growth inhibition zone, SP [25]: 10 ± 1.32 mm
3 | Cc1ccc(S(=O)(=O)N2C(=O)CSC2c2ccc(C(C)C)cc2)cc1 (centres unmarked) [5n, 3-[(4-Methylphenyl)sulfonyl]-2-[4-(propan-2-yl)phenyl]-1,3-thiazolidin-4-one] | > 512 | > 100 | > 256 | 07 ± 1.5 | > 100 | 5 ± 0.3 | > 100 | > 100 | >125 | 08 ± 0.65 | > 256 | > 100 | > 100 | 8.5 ± 1.5 | > 256 | 9.5 ± 0.9 | > 100 | > 100 | > 100 | >100 | MIC [11]: > 256 µg/mL; MIC [12]: > 256 µg/mL; Diameter of growth inhibition zone, BC [13]: 07 ± 0.1 mm; Diameter of growth inhibition zone, KA [14]: 07 ± 0.7 mm; EC50 (Yellow Fever virus): > 100 µM; EC50 (Sindbis virus): > 100 µM; EC50 (Influenza B B/Ned/537/05): > 100 µM; EC50 [15, 28]: > 100 µM; EC50 [15, 29]: > 100 µM; Diameter of growth inhibition zone, AN [16]: 10 ± 1.2 mm; Minimum cytotoxic conc. [17]: >100 µM; MIC [19]: > 512 µg/mL; Cytotoxicity, Minimum cytotoxic conc. [20]: >100 µM; Diameter of growth inhibition zone, LC [21]: 07 ± 0.30 mm; MIC [22]: > 256 µg/mL; MIC [23]: > 256 µg/mL; Diameter of growth inhibition zone, CA [24]: 9 ± 1.5 mm; Diameter of growth inhibition zone, SP [25]: 07 ± 0.6 mm
